Type in all cases: functional
Test [1] deals with Pseudomonas aeruginosa. The test is described as follows: Antibacterial activity against Pseudomonas aeruginosa ATCC 27853 after 24 hrs by two-fold broth microdilution method. Particulars: ATCC 27853, 24 h. Put shortly:
(§1)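 Strains subcultured one day before testing; colonies suspended in sterile water and adjusted to 0.5 McFarland (1.5 × 10^8 cfu/ml). Two-fold dilutions in MHB (medium pH 7.4 ± 0.1), final 200 to 0.39 µg/ml. Incubated 37 ± 1 °C for 24 h, then resazurin (0.4 mg/ml) added for a further 5 h. MIC read by colour: blue = no growth, pink = growth.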
For orientation: In broth dilution the organism is exposed to a series of concentrations in liquid medium.

Test [2] concerns Staphylococcus aureus. The test is described as follows: Antibacterial activity against Staphylococcus aureus ATCC 25923 after 24 hrs by two-fold broth microdilution method. Particulars: ATCC 25923, 24 h. Put shortly: as §1
Test [3] deals with Bacillus subtilis. The test is described as follows: Antibacterial activity against Bacillus subtilis ATCC 6051 after 24 hrs by two-fold broth microdilution method. Particulars: ATCC 6051, 24 h. Put shortly:
as §1

In test [4] the test system is Candida albicans. The test is described as follows: Antifungal activity against Candida albicans ATCC 90028 after 24 hrs by two-fold broth microdilution method. Particulars: ATCC 90028, 24 h. Put shortly:
as §1

In test [5] the test system is Candida albicans. Nature of the test: Antifungal activity against Candida albicans clinical isolate after 24 hrs by two-fold broth microdilution method. Put shortly:
as §1

Test [6] deals with Cryptococcus neoformans. Nature of the test: Antifungal activity against […] ATCC 66031 after 24 hrs by two-fold broth microdilution method. Particulars: ATCC 66031, 24 h. Put shortly: as §1
In test [7] the test system is Escherichia coli. The test is described as follows: Antibacterial activity against Escherichia coli ATCC 35218 after 24 hrs by two-fold broth microdilution method. Particulars: ATCC 35218, 24 h. Put shortly: as §1
The subject of test [8] is Cryptococcus neoformans. The test is described as follows: Antifungal activity against […] clinical isolate after 24 hrs by two-fold broth microdilution method. Put shortly:
as §1

Test [9] relates to Aspergillus niger. Nature of the test: Antifungal activity against Aspergillus niger ATCC 16404 after 24 hrs by two-fold broth microdilution method. Particulars: ATCC 16404, 24 h. Put shortly: as §1

SMILES strings stand for the structures. Converted amounts (≈) assume the structure as drawn. Bounds are passed on as bounds.

Usually MIC stands for the lowest concentration found to suppress growth. Low values mean greater potency, high ones weaker potency. Regarding `Cc1ccc(C(=O)/C=C/c2c(-c3ccc(Br)cc3)nc3sc(-c4ccccc4)nn23)cc1`, the MIC in test [1] is over 200 µg/mL; in [2] it was over 200 µg/mL; in test [3], over 200 µg/mL; in test [4], 25 µg/mL (≈ 50 µM); in test [5], over 200 µg/mL; in [6] it was 25 µg/mL (≈ 50 µM). Also, the MIC in test [7] was over 200 µg/mL; in test [8] it was 100 µg/mL (≈ 200 µM); in test [9], over 200 µg/mL.
Consider `C[C@@H]1[C@H](O)[C@@H](C)/C=C/C=C/C=C/C=C/C=C/C=C/C=C/[C@H](O[C@@H]2O[C@H](C)[C@@H](O)[C@H](N)[C@@H]2O)C[C@@H]2O[C@](O)(C[C@@H](O)C[C@@H](O)[C@H](O)CC[C@@H](O)C[C@@H](O)CC(=O)O[C@H]1C)C[C@H](O)[C@H]2C(=O)O` [AMPHOTERICIN B], for which the MIC stood at 0.25 µg/mL (≈ 0.271 µM) in test [4]; 25 µg/mL (≈ 27.1 µM) in test [5]; 1 µg/mL (≈ 1.08 µM) in test [6]; 1 µg/mL (≈ 1.08 µM) in test [8]; 1.95 µg/mL (≈ 2.11 µM) in [9].
On to `Cc1ccc(C(=O)/C=C/c2c(-c3ccc(Br)cc3)nc3sc(-c4ccccc4Br)nn23)cc1`, for which the MIC is over 200 µg/mL in test [1]; 100 µg/mL (≈ 173 µM) in test [2]; over 200 µg/mL in [3]; 200 µg/mL (≈ 345 µM) in [4]; over 200 µg/mL in [5]; 1.56 µg/mL (≈ 2.69 µM) in test [6]. Also, the figures for the MIC in test [7], in test [8] and in test [9] were over 200 µg/mL, 12.5 µg/mL (≈ 21.6 µM) and over 200 µg/mL, respectively.
Consider `Clc1ccccc1-c1nn2c(/C=N/C3CC3)c(-c3ccc(Br)cc3)nc2s1`, for which the minimum inhibitory concentration (MIC) in test [1] amounted to 50 µg/mL (≈ 109 µM); in test [2], 200 µg/mL (≈ 437 µM); in [3], 200 µg/mL (≈ 437 µM); in test [4], 25 µg/mL (≈ 54.6 µM); in [5], 50 µg/mL (≈ 109 µM); in test [6] it was 100 µg/mL (≈ 218 µM). The MIC is 200 µg/mL (≈ 437 µM) in test [7], over 200 µg/mL in [8] and 100 µg/mL (≈ 218 µM) in test [9].
Consider `Cc1ccc(C(=O)/C=C/c2c(-c3ccc(Br)cc3)nc3sc(-c4ccccc4Cl)nn23)cc1`, for which the MIC in test [1] is over 200 µg/mL; in [2] it was 200 µg/mL (≈ 374 µM); in test [3], over 200 µg/mL; in test [4] it was 50 µg/mL (≈ 93.5 µM); in test [5] it was over 200 µg/mL; in [6] it was 50 µg/mL (≈ 93.5 µM). Besides, the MIC in test [7] was over 200 µg/mL; in [8], 100 µg/mL (≈ 187 µM); in test [9] it was over 200 µg/mL.
Take `Clc1ccc(-c2nn3c(/C=N/C4CC4)c(-c4ccc(Br)cc4)nc3s2)cc1`: the MIC in [1] worked out at 50 µg/mL (≈ 109 µM); in [2], 200 µg/mL (≈ 437 µM); in test [3], 200 µg/mL (≈ 437 µM); in [4] it was 25 µg/mL (≈ 54.6 µM); in [5], 50 µg/mL (≈ 109 µM); in test [6] it was 100 µg/mL (≈ 218 µM). The MIC in [7] was found to be 200 µg/mL (≈ 437 µM); in test [8], 200 µg/mL (≈ 437 µM); in test [9], 100 µg/mL (≈ 218 µM).
In the case of `COc1ccc(-c2nn3c(/C=C/C(=O)c4ccccc4)c(-c4ccc(Br)cc4)nc3s2)cc1`, the MIC is over 200 µg/mL in test [1]; over 200 µg/mL in test [2]; over 200 µg/mL in test [3]; 50 µg/mL (≈ 96.8 µM) in test [4]; over 200 µg/mL in test [5]; 3.12 µg/mL (≈ 6.05 µM) in test [6]. In addition, the MIC was 200 µg/mL (≈ 387 µM) in test [7], 12.5 µg/mL (≈ 24.2 µM) in test [8] and over 200 µg/mL in [9].
Regarding `Clc1ccc(-c2nn3c(/C=N/C4CCCCC4)c(-c4ccc(Br)cc4)nc3s2)cc1`, the MIC in test [1] amounted to 50 µg/mL (≈ 100 µM); in test [2], 200 µg/mL (≈ 400 µM); in [3], 200 µg/mL (≈ 400 µM); in test [4], 50 µg/mL (≈ 100 µM); in test [5] it was 50 µg/mL (≈ 100 µM); in test [6] it was 100 µg/mL (≈ 200 µM). For the same molecule, the values for the MIC in [7], in [8] and in [9] were 200 µg/mL (≈ 400 µM), over 200 µg/mL and 100 µg/mL (≈ 200 µM), respectively.
Consider `O=C(/C=C/c1c(-c2ccc(Br)cc2)nc2sc(-c3ccccc3Cl)nn12)c1cccs1`, for which the MIC was over 200 µg/mL in test [1]; over 200 µg/mL in test [2]; over 200 µg/mL in test [3]; 50 µg/mL (≈ 94.9 µM) in test [4]; over 200 µg/mL in test [5]; 200 µg/mL (≈ 380 µM) in test [6]. Besides, the MIC in test [7] is over 200 µg/mL; in test [8] it was 200 µg/mL (≈ 380 µM); in [9] it was over 200 µg/mL.
On to `COc1ccc(-c2nn3c(/C=N/C4CC4)c(-c4ccc(Br)cc4)nc3s2)cc1`, for which the MIC amounted to 25 µg/mL (≈ 55.1 µM) in [1]; 200 µg/mL (≈ 441 µM) in [2]; 200 µg/mL (≈ 441 µM) in test [3]; 25 µg/mL (≈ 55.1 µM) in [4]; 50 µg/mL (≈ 110 µM) in test [5]; 100 µg/mL (≈ 221 µM) in test [6]. Further, the MIC in test [7] was 200 µg/mL (≈ 441 µM); in [8], over 200 µg/mL; in test [9], 100 µg/mL (≈ 221 µM).
Take `Brc1ccc(-c2nc3sc(-c4ccccc4Br)nn3c2/C=N/C2CCCCC2)cc1`: the MIC in test [1] was 50 µg/mL (≈ 91.9 µM); in [2], 200 µg/mL (≈ 367 µM); in [3], 200 µg/mL (≈ 367 µM); in test [4], 50 µg/mL (≈ 91.9 µM); in test [5], 50 µg/mL (≈ 91.9 µM); in test [6], 100 µg/mL (≈ 184 µM). Further, the results for the MIC in test [7], in test [8] and in [9] were 200 µg/mL (≈ 367 µM), 200 µg/mL (≈ 367 µM) and 50 µg/mL (≈ 91.9 µM), respectively.
As to `Brc1ccc(-c2nc3sc(-c4ccccc4Br)nn3c2/C=N/C2CC2)cc1`, the minimum inhibitory concentration (MIC) is 50 µg/mL (≈ 99.6 µM) in test [1]; 200 µg/mL (≈ 398 µM) in test [2]; 200 µg/mL (≈ 398 µM) in [3]; 25 µg/mL (≈ 49.8 µM) in [4]; 50 µg/mL (≈ 99.6 µM) in test [5]; 100 µg/mL (≈ 199 µM) in [6]. Besides, the figures for the MIC in test [7], in test [8] and in test [9] were 200 µg/mL (≈ 398 µM), 200 µg/mL (≈ 398 µM) and 100 µg/mL (≈ 199 µM), respectively.
For `Brc1ccc(-c2nc3sc(-c4ccccc4)nn3c2/C=N/C2CC2)cc1`, the MIC turned out to be 50 µg/mL (≈ 118 µM) in test [1]; 200 µg/mL (≈ 472 µM) in test [2]; 200 µg/mL (≈ 472 µM) in [3]; 25 µg/mL (≈ 59.1 µM) in test [4]; 50 µg/mL (≈ 118 µM) in test [5]; 100 µg/mL (≈ 236 µM) in test [6]. In addition, the MIC in test [7] is 200 µg/mL (≈ 472 µM); in test [8], over 200 µg/mL; in test [9], 100 µg/mL (≈ 236 µM).
In the case of `O=C(/C=C/c1c(-c2ccc(Br)cc2)nc2sc(-c3ccc(Cl)cc3)nn12)c1ccccc1`, the MIC was over 200 µg/mL in [1]; over 200 µg/mL in test [2]; over 200 µg/mL in test [3]; over 200 µg/mL in test [4]; over 200 µg/mL in test [5]; 6.25 µg/mL (≈ 12 µM) in test [6]. The MIC in test [7] is over 200 µg/mL; in [8], 12.5 µg/mL (≈ 24 µM); in test [9], over 200 µg/mL.
For the molecule `O=C(/C=C/c1c(-c2ccc(Br)cc2)nc2sc(-c3ccccc3Br)nn12)c1ccccc1`, the MIC in test [1] was over 200 µg/mL; in [2] it was 200 µg/mL (≈ 354 µM); in [3], over 200 µg/mL; in test [4] it was 200 µg/mL (≈ 354 µM); in [5], over 200 µg/mL; in test [6], 1.56 µg/mL (≈ 2.76 µM). The MIC in test [7] was over 200 µg/mL; in test [8], 6.25 µg/mL (≈ 11.1 µM); in test [9] it was over 200 µg/mL.
Turning to `O=C(/C=C/c1c(-c2ccc(Br)cc2)nc2sc(-c3ccccc3Br)nn12)c1cccs1`, the MIC in test [1] is over 200 µg/mL; in test [2], over 200 µg/mL; in test [3] it was over 200 µg/mL; in test [4], over 200 µg/mL; in [5], over 200 µg/mL; in test [6] it was 3.12 µg/mL (≈ 5.47 µM). Besides, the MIC in test [7] was over 200 µg/mL; in test [8], 12.5 µg/mL (≈ 21.9 µM); in test [9] it was over 200 µg/mL.
For the molecule `CC1(C)S[C@@H]2[C@H](NC(=O)[C@H](N)c3ccc(O)cc3)C(=O)N2[C@H]1C(=O)O` [AMOXICILLIN], the minimum inhibitory concentration (MIC) in test [1], in test [2], in test [3] and in [7] was under 0.39 µg/mL throughout.

Source of the values: ChEMBL document CHEMBL3414553, “Novel imidazo[2,1-b]-1,3,4-thiadiazoles as promising antifungal agents against clinical isolate of Cryptococcus neoformans” (2015).
